# Measured values pooled from the literature.
# Protocols differ between the studies behind these lines.
# Target: Serine/threonine-protein kinase Nek1 (NEK1, Homo sapiens, UniProt Q96PY6)
# One construct used (Q96PY6 1-1258): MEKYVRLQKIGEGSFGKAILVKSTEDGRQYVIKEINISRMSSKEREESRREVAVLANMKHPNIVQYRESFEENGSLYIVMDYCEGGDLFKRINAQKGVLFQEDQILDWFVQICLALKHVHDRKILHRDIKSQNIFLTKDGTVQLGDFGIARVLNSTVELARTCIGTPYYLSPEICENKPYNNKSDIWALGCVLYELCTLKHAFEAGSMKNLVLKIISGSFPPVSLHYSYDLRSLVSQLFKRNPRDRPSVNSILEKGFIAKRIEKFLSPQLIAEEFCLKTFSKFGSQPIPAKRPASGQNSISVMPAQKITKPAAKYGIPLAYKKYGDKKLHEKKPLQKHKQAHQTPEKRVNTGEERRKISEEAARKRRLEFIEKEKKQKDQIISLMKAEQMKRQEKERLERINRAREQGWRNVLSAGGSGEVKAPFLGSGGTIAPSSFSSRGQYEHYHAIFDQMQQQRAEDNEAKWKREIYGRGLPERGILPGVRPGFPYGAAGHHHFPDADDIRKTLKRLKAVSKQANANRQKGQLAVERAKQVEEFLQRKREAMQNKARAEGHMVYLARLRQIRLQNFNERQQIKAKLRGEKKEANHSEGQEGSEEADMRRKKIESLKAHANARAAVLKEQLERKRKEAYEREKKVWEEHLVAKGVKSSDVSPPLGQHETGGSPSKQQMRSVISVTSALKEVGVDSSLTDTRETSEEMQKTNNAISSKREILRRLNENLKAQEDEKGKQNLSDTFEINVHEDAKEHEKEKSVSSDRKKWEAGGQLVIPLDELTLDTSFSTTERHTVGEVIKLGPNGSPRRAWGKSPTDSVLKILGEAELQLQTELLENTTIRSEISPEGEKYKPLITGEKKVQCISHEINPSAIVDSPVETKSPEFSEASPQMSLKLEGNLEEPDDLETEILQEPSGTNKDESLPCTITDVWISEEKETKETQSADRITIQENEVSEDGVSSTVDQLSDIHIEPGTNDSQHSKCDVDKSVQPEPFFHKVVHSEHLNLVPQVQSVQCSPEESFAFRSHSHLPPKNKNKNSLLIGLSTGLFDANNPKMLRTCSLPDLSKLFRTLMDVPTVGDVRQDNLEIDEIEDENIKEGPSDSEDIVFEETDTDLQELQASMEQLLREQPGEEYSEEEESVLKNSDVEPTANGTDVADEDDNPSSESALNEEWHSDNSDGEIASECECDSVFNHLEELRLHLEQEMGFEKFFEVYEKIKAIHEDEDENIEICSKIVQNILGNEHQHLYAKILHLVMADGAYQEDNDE
SMILES,read-out,action,method,cell line,concentration,quantity,value
Cn1cncc1[C@](O)(COc1ccc(C#N)cc1-c1ccc(OC(F)(F)F)cc1)c1ccc(C#N)cc1,cell-free assay,,competition with immobilised ligand,,1 µM,remaining binding,80%
Cn1cc(-c2cc(F)cc(N3CCn4c(cc5c4CCCC5)C3=O)c2CO)cc(Nc2ccc(N3CCN(C4COC4)CC3)cn2)c1=O,enzyme activity,inhibitor,,,0.1 µM,inhibition,-3%
Cc1nn(C)cc1-c1nc2c(N3CCN(Cc4ccc(Cl)cc4)CC3)c(Cl)cnc2[nH]1,binding,,competition with immobilised ligand,,1 µM,remaining binding,82%
Nc1ncc(-c2nc(N3CCOCC3)nc(N3CCOCC3)n2)c(C(F)F)n1,binding,,competition with immobilised ligand,,10 µM,remaining binding,99%
O=C(NCc1ncc(C(F)(F)F)cc1Cl)c1ccc2c(c1)C1(CCS(=O)(=O)CC1)[C@@H](C1CC1)N2S(=O)(=O)c1ccc(F)cc1,cell-free assay,,competition with immobilised ligand,,1 µM,remaining binding,96%
COc1cc(Nc2ncc(F)c(Nc3ccc4c(n3)NC(=O)C(C)(C)O4)n2)cc(OC)c1OC,binding,,competition with immobilised ligand,,10 µM,inhibition,96%
O=c1[nH]c2ccccc2n1C1CCN(Cc2ccc(-c3[nH]c4cc5ncnc5cc4nc3-c3ccccc3)cc2)CC1,cell-free assay,,,,0.5 µM,remaining signal,101%
Cn1cc(-c2cccc(N3CCc4c(sc5c4CC(C)(C)C5)C3=O)c2CO)cc(Nc2ccncn2)c1=O,enzyme activity,inhibitor,,,1 µM,inhibition,5%
CC(C)(C)c1cc(C=C(C#N)C#N)cc(Br)c1O,enzyme activity,inhibitor,,,0.5 µM,remaining activity,97.7%
COc1ncccc1-c1cnn2ccc(N3CCN(C(=O)OC(C)C)CC3)nc12,binding,,competition with immobilised ligand,,1 µM,remaining binding,100%
COCc1c(-c2cc3cc(C)cc(OC)c3s2)c2c(N)ncnn2c1CN1CCNC(=O)C1,cell-free assay,,competition with immobilised ligand,,1 µM,inhibition,78%
CCN1CCN(Cc2ccc(NC(=O)c3ccc(C)c(/C=C/c4cnc5[nH]ccc5c4OC)c3)cc2C(F)(F)F)CC1,target engagement in cells,inhibitor,chemoproteomics,A-375,50 nM,inhibition,-17%
